Experimental data taken from paper PMC3177239 (The Biochemical journal, 2011).

Experiments:
[1] = test system: pig tracheal submucosal glands; assay: Pig tracheal submucosal glands fluid secretion
Outline: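 Pig tracheas collected within 1 h postmortem into ice-cold Krebs-Ringer bicarbonate buffer (1 μM indomethacin) gassed with 95% O2/5% CO2. Serosal side bathed at 37 °C. Agents were diluted in warm gassed buffer and added serosally after basal secretion was recorded. Carbachol 10 μM was added at the end to confirm viability. Rate was taken as the volume-vs-time slope (R² > 0.8): 10-min basal, 25-min stimulated. 11 pigs, 11–43 glands, mean ± s.e.m.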

[2] = test system: cAMP levels in Calu-3 cells; assay: Ratiometric FRET cAMP measurement; format: cell-based; conditions: CO-068 50 μM or FSK 10 μM added after baseline
Outline: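 Calu-3 cells were transiently transfected (Lipofectamine) with the CFP-EPAC-YFP sensor and grown on glass-bottom dishes. Cells were washed twice and held in HBSS, in the dark at room temperature, on an inverted microscope. After baseline, time-lapse images were taken every 1 min (100–300 ms exposure) with an EM-CCD camera. The background-subtracted CFP/FRET emission ratio came from 10–20 regions in 3–5 cells. n = 4–5 separate experiments, mean ± s.e.m.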

Row | SMILES | Effect on FSK-induced fluid secretion ([1]; CFTRinh-172 50 μM plus FSK 10 μM) | Increase in mean fluid secretion rate compared to basal secretion rate ([1]; FSK 10 μM or CO-068 50 μM, over 25 min) | Increase in cAMP levels (CFP/FRET emission ratio) [2]
1 | O=C(O)c1ccc(/C=C2\SC(=S)N(c3cccc(C(F)(F)F)c3)C2=O)cc1 [CFTRinh-172] | markedly inhibited | – | –
2 | C=C[C@@]1(C)CC(=O)[C@]2(O)[C@@]3(C)[C@@H](O)CCC(C)(C)[C@@H]3[C@H](O)[C@H](OC(C)=O)[C@@]2(C)O1 [FSK, forskolin] | – | 5 fold | 1.5 fold
